Series [1] in a line: Antioxidant activity assessed as glutathione peroxidase-like activity assessed as time required to reduce the thiol concentration by 50% after addition of H2O2 by UV spectrophotometry. The format is physicochemical. The procedure, abridged: (§1)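 Tomoda-type thiol peroxidase model run in methanol, or ethanol where needed for solubility, at 25 (±3) °C. Catalyst at 0.1 mM final and PhSH at 2 mM final were mixed. After about 120 s, H₂O₂ was added to 5 mM final. PhSSPh formation was followed at 305 nm, with runs repeated more than three times. T₅₀ is the time to halve the thiol after H₂O₂ addition. Ebselen and (PhSe)₂ were each set to 1.0.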

Series [2] is described as follows: Antioxidant activity assessed as glutathione peroxidase-like activity by UV spectrophotometry relative to ebselen. The format is physicochemical. Summed up:
as §1

The target in series [3] is T1, Thioredoxin reductase 1, cytoplasmic (Rattus norvegicus) (UniProt O89049).
T1 sequence (whole entry): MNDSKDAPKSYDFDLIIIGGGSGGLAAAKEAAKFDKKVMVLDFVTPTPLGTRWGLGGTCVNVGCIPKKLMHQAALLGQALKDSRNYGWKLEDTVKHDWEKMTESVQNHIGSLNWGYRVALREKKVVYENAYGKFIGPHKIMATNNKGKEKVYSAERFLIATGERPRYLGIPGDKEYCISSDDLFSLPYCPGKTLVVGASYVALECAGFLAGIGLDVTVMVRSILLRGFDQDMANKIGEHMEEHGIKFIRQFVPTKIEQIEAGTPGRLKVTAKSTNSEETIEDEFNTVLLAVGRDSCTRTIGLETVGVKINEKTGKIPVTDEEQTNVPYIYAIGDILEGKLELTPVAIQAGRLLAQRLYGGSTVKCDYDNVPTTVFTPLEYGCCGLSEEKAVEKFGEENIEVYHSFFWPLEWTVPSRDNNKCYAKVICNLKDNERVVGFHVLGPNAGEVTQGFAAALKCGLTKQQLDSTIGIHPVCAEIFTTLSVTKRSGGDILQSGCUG
Kind of series: Activity of partially purified rat Thioredoxin reductase assessed as 5 umol/L AuCl3-mediated inhibition of NADPH oxidation by spectrophotometry. Summed up: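 Partially purified rat liver TrxR was used. NADPH consumption was followed at 340 nm for 10 min in the absence or presence of an organoselenium catalyst. AuCl3 was added to the reaction containing the reference selenium catalyst. Activity was expressed as nmol NADPH/min/mg.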

Series [4] addresses T1, Thioredoxin reductase 1, cytoplasmic (Rattus norvegicus). As to the kind of experiment: Activity of partially purified rat Thioredoxin reductase assessed as NADPH oxidation after 10 mins by spectrophotometry. Summed up: (§2)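 Enzyme: partially purified TrxR from rat liver. NADPH consumption read at 340 nm over 10 min, with or without the organoselenium compound. Activity is given as nmol NADPH/min/mg. Efficiency is expressed relative to ebselen. In the reference reaction, NADPH oxidation was checked for sensitivity to […] AuCl₃. Details are in the cited reference.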

For a further series, the system named is Brain. As to the kind of experiment: Antioxidant activity in rat brain homogenate assessed as inhibition of Fe(II)-induced TBARS formation after 60 mins by spectrophotometry. Format: functional, tissue-based.
Series [5] in a line: Antioxidant activity assessed as glutathione peroxidase-like activity by UV spectrophotometry relative to (PhSe)2. The format is physicochemical. Summed up: as §1
Series [6] concerns the target T1, Thioredoxin reductase 1, cytoplasmic (Rattus norvegicus). As to the kind of experiment: Activity of partially purified rat Thioredoxin reductase assessed as NADPH oxidation after 10 mins by spectrophotometry relative to ebselen. The procedure, abridged:
as §2

The source made the active and inactive calls. The calls are words filed in the database; no cut-off is given here.

Turning to `c1ccc([Se][Se]c2ccccc2)cc1`, in series [1], the Time came to 55.04 min. Also, the Ratio in series [2] came to 2.8.

For the molecule `O=c1c2ccccc2[se]n1-c1ccccc1` [EBSELEN], the inhibition in series [3] is > 95%. Moreover, the Time in series [1] was 154.26 min. Further, the Activity in series [4] was found to be 3.4 nmol/min/mg.

Consider `CC(Cc1ccccc1)NC(=O)c1ccccc1[Se][Se]c1ccccc1C(=O)NC(C)Cc1ccccc1` (centres undefined), for which the inhibition entry in the series on Brain is “Active”. The Time in series [1] was 16.87 min. The Ratio in series [2] amounted to 9.14; in series [5], 3.26. Also, in series [4], the Activity came out at 0 nmol/min/mg.

`O=C(C[Se][Se]CC(=O)NCCc1ccccc1)NCCc1ccccc1`: the Ratio was 5.6 in series [6], 3.43 in series [2] and 1.23 in series [5]. Moreover, in the series with Brain, the inhibition entry is “Active”. Moreover, the Time in series [1] is 44.9 min. Besides, the Activity in series [4] was 19.1 nmol/min/mg.

`CC(Cc1ccccc1)NC(=O)CC[Se][Se]CCC(=O)NC(C)Cc1ccccc1` (centres undefined): the Ratio in series [6] is 4; in series [2], 2.03. Moreover, in the series on Brain, the inhibition entry is “Active”. In series [1], the Time amounted to 76 min. Further, the Activity in series [4] is 13.7 nmol/min/mg.

In the case of `CC(Cc1ccccc1)NC(=O)C[Se][Se]CC(=O)NC(C)Cc1ccccc1` (centres undefined), in the series on Brain, the inhibition result is “Active”. The Time in series [1] is given as 299.63 min. For the same molecule, the Activity in series [4] amounted to 0 nmol/min/mg.

As for `O=C(NCCc1ccccc1)c1ccccc1[Se][Se]c1ccccc1C(=O)NCCc1ccccc1`, the inhibition result with Brain is “Active”. The Time in series [1] stood at 29.73 min. For the same molecule, the Ratio stood at 5.2 in series [2] and 1.85 in series [5]. In addition, in series [4], the Activity was 0 nmol/min/mg.

Regarding `O=C(CC[Se][Se]CCC(=O)NCCc1ccccc1)NCCc1ccccc1`, the values for the Ratio in series [6] and in series [2] were 4.7 and 1.89, respectively. Besides, in the series with Brain, the inhibition entry is “Active”. Also, in series [1], the Time is reported as 81.43 min. Also, in series [4], the Activity came to 16.1 nmol/min/mg.

Values taken from ChEMBL document CHEMBL3352349, “Synthesis and biological evaluation of new nitrogen-containing diselenides” (Eur J Med Chem, 2014).
